Measurements reported in ChEMBL document CHEMBL2021771, “Synthesis and biological activity of 2-aminothiazoles as novel inhibitors of PGE2 production in cells” (Bioorg Med Chem Lett, 2012).
Active and inactive are the calls of the source. No cut-off for these calls is given here.

What was measured:
[1] = (§1) Inhibition of IL-1beta-induced PGE2 production in human HCA-7 cells at 1 uM after 72 hrs by EIA; format: functional; settings: HCA-7, 72 h
Summary of the method: (§2)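 Screen of HCA-7 cells at 1 μM compound (DMSO) with 10 ng/ml IL-1β in serum-free medium for 72 h, after overnight DMEM/10% FBS culture and 18 h serum starvation. Supernatant PGE2 quantified by EIA, expressed as % reduction of PGE2 level ± SD, n = 3.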

[2] = Inhibition of IL-1beta-induced PGE2 production in human HCA-7 cells after 72 hrs by EIA; format: functional, cell-based; settings: HCA-7, 72 h
Summary of the method: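 HCA-7 cells seeded and incubated overnight in DMEM/10% FBS, then serum-starved 18 h. Stimulated with 10 ng/ml IL-1β plus increasing compound concentrations (DMSO) in serum-free medium for 72 h. Supernatant PGE2 measured by EIA.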

[3] = biological target: T1, Prostaglandin G/H synthase 2 (Homo sapiens, UniProt P35354); assay: Inhibition of COX2 by fluorescence assay
T1 sequence (P35354 whole entry): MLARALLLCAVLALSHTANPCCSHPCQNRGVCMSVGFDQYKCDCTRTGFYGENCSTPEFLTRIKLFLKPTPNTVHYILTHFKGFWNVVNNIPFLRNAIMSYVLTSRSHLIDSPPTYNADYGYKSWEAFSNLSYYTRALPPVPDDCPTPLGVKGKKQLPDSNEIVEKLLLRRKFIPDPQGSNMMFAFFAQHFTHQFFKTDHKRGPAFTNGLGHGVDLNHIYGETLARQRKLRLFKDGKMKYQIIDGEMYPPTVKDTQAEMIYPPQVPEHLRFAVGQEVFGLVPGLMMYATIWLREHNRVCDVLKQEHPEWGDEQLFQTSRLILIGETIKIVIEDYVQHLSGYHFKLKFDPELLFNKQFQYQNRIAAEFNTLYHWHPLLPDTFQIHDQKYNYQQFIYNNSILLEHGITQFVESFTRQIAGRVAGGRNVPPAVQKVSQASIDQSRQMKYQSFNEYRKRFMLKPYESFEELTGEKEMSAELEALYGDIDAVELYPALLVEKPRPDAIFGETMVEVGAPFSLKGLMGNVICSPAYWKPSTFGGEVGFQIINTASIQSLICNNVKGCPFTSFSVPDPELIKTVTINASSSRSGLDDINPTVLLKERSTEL

[4] = biological target: T2, Prostaglandin G/H synthase 2 (Homo sapiens) (UniProt P35354); settings: at 5 µM
T2 sequence (whole entry): T1 sequence (P35354 whole entry)

A549 = assay: Antitumor activity against human A549 cells xenografted in mouse at 100 mg/kg for 10 days relative to control; format: functional
[5] = Antitumor activity against human HCA-7 cells xenografted in mouse at 200 mg/kg for 5 days relative to control; format: functional
SW837 = assay: Antitumor activity against human SW837 cells xenografted in mouse at 200 mg/kg for 5 days relative to control; format: functional
HCA-7 = assay: as §1; format: functional; summary of the method: as §2

Row | IC50 [3] | inhibition [4] | SMILES | inhibition at 1 µM [1] | other results
1 |  |  | CC(=O)c1sc(Nc2ccc(C#N)cc2)nc1C | 22.4% | 
2 | > 5000 nM | 49.3% | CCc1sc(Nc2ccc(OC)cc2)nc1C | 94.4% | EC50 [2]: 320 nM
3 |  |  | Clc1ccc(-c2csc(Nc3ccccc3)n2)cc1 | 51% | 
4 | > 5000 nM | 41.3% | CCc1sc(Nc2ccc(Oc3ccccc3)cc2)nc1C | 87.1% | 
5 | 810 nM | 73.1% | COc1ccc(-c2csc(Nc3ccc(C)cc3)n2)cc1 | 91.5% | 
6 |  |  | N#Cc1ccc(Nc2nc(-c3ccc(Cl)cc3)cs2)cc1 | 23.1% | 
7 | > 5000 nM | 43.4% | Fc1ccc(-c2csc(Nc3ccc(Oc4ccccc4)cc3)n2)cc1 | 87.9% | EC50 [2]: 120 nM
8 | > 5000 nM | 38.9% | COc1ccccc1-c1csc(Nc2ccc(Oc3ccccc3)cc2)n1 | 82% | EC50 [2]: 180 nM
9 | 910 nM | 94.4% | COc1ccc(-c2csc(Nc3ccc4c(c3)OCO4)n2)cc1 | 96.2% | 
10 | > 5000 nM | 31% | c1ccc(Oc2ccc(Nc3nc(-c4ccccc4)cs3)cc2)cc1 | 79.6% | EC50 [2]: 330 nM
11 |  |  | c1ccc(Oc2ccc(Nc3nc(-c4ccc5ccccc5c4)cs3)cc2)cc1 | 53.5% | 
12 | 1200 nM | 69.3% | COc1ccc(Nc2nc(-c3ccc(C)c(C)c3)cs2)cc1 | 73.9% | 
13 | > 5000 nM | 40.8% | COc1ccc(-c2csc(Nc3ccc(Oc4ccccc4)cc3)n2)cc1 | 80.4% | EC50 [2]: 240 nM
14 | 1390 nM | 55.1% | COc1cccc(Nc2nc(-c3ccc(Cl)cc3)cs2)c1 | 78.3% | 
15 | > 10000 nM | 32.1% | Clc1ccc(-c2csc(Nc3ccc(Oc4ccccc4)cc3)n2)cc1 | 75.5% | T/C (A549): 38%; EC50 [2]: 280 nM; T/C [5]: 61%; T/C (SW837): 40%
16 | 910 nM | 84.8% | Clc1ccccc1-c1csc(Nc2ccc3c(c2)OCO3)n1 | 85.9% | 
17 | 1370 nM | 66.8% | COc1ccc(Nc2nc(-c3ccc(OC)cc3)cs2)cc1 | 73.6% | 
18 | > 5000 nM | 12% | COc1ccc(Nc2nc(-c3ccc(Cl)cc3)c(C)s2)cc1 | 89.3% | 

Row | IC50 [3] | inhibition [4] | SMILES | inhibition at 1 µM [1] | other results
19 |  |  | CC(=O)c1sc(Nc2ccc3c(c2)OCO3)nc1C | 25.3% | 
20 |  |  | c1ccc(Oc2ccc(Nc3nc(-c4ccc(C5CCCCC5)cc4)cs3)cc2)cc1 | 41.6% | 
21 | 920 nM | 86% | COc1cccc(-c2csc(Nc3ccc4c(c3)OCO4)n2)c1 | 94.4% | 
22 |  |  | Clc1ccc(-c2csc(Nc3cccc4ccccc34)n2)cc1 | 51.4% | 
23 |  |  | O=C(c1ccccc1)c1sc(Nc2ccc(Oc3ccccc3)cc2)nc1-c1ccccc1 | 42% | 
24 |  |  | COc1ccc(Nc2nc(-c3ccc(C)cc3)cs2)cc1 | 37.3% | 
25 | > 5000 nM |  | Cc1nc(Nc2ccc(Oc3ccccc3)cc2)sc1C(C)O (stereo not given) | 80.4% | EC50 [2]: 90 nM
26 |  |  | N#Cc1ccc(Nc2nc(-c3ccccc3)c(C(=O)c3ccccc3)s2)cc1 |  | inhibition (HCA-7): inactive
27 | 410 nM | 114% | c1ccc(-c2csc(Nc3ccc4c(c3)OCO4)n2)cc1 | 98.2% | 
28 | 840 nM | 68.8% | Clc1ccc(-c2csc(Nc3ccc4c(c3)OCO4)n2)cc1 | 94.2% | 
29 |  |  | CC(=O)c1sc(Nc2ccccc2)nc1C | 29.9% | 
30 |  |  | COc1ccc(Nc2nc(-c3ccccc3)c(C(=O)c3ccccc3)s2)cc1 |  | inhibition (HCA-7): inactive
31 |  |  | O=C(c1ccccc1)c1sc(Nc2ccc3c(c2)OCO3)nc1-c1ccccc1 |  | inhibition (HCA-7): inactive
32 | > 5000 nM | 40.3% | COc1cccc(-c2csc(Nc3ccc(Oc4ccccc4)cc3)n2)c1 | 88.9% | EC50 [2]: 290 nM
33 | 1080 nM | 84.2% | CN(c1ccc(O)cc1)c1nc(-c2ccc(Cl)cc2)cs1 | 85.8% | 
34 | > 5000 nM | 28.9% | CC(=O)c1sc(Nc2ccc(Oc3ccccc3)cc2)nc1C | 87.9% | 
35 |  |  | COc1ccc(Nc2nc(C)c(C(C)=O)s2)cc1 | 58.5% | 
36 | 930 nM | 91.3% | COc1ccccc1-c1csc(Nc2ccc3c(c2)OCO3)n1 | 89% | 
